Data as given in ChEMBL document CHEMBL3779801, “Discovery of the Selective CYP17A1 Lyase Inhibitor BMS-351 for the Treatment of Prostate Cancer” (ACS Med Chem Lett, 2016).

Legend:
[1] = biological target: T1, Steroid 17-alpha-hydroxylase/17,20 lyase (Homo sapiens, UniProt P05093); experiment: Inhibition of CYP17A1 in human adrenal microsomes using [3H]-pregnenolone as substrate incubated for 90 mins by scintillation proximity assay in presence of NADPH; parameters: species or system Adrenal gland
T1 sequence (P05093 whole entry): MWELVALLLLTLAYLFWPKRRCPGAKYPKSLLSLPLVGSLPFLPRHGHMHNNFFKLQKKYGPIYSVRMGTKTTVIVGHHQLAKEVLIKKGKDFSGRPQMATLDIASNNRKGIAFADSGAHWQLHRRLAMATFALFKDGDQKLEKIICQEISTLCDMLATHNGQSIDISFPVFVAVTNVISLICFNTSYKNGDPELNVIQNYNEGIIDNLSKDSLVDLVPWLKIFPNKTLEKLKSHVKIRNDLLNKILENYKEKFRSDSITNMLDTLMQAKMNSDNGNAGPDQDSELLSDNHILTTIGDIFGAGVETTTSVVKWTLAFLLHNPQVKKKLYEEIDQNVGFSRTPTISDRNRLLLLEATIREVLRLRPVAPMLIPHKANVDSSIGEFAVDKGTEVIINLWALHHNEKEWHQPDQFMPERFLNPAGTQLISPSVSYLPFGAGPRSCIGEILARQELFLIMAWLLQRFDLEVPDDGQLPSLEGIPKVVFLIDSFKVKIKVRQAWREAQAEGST

[2] = tested on: Cynomolgus monkey; experiment: Free plasma concentration in cynomolgus monkey plasma at 1 mg/kg, po by LC-MS/MS analysis; format: ADME, organism-based, Macaca fascicularis; details: in vivo
[3] = AUC in cynomolgus monkey plasma at 4 mg/kg, po after 0.25 to 45 hrs by LC-MS/MS analysis; format: ADME, organism-based, Macaca fascicularis; parameters: dose 4 mg/kg, time upper 45 hr, time lower 0.25 hr, route oral
In short: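 Cynomolgus monkeys were dosed orally from a solution formulation. Plasma parameters are given as mean ± standard deviation.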

[4] = Inhibition of cynomolgus monkey CYP11B1 using hydroxy progesterone as substrate incubated for 120 mins by LC-MS method; parameters: species or system Macaca fascicularis
[5] = tested on: Cynomolgus monkey; experiment: Effect on cortisol level in one day castrated cynomolgus monkey assessed as baseline level at 1.5 mg/kg, po bid for 24 hrs by radiometric immunoassay; format: ADME, organism-based, Macaca fascicularis; details: in vivo
[6] = Inhibition of cynomolgus monkey CYP21A2 using hydroxy progesterone as substrate incubated for 120 mins by LC-MS method; parameters: species or system Macaca fascicularis
[7] = Metabolic stability in human liver microsomes assessed as parent compound remaining at 0.5 uM incubated for 10 mins; format: ADME; details: read-out: Stability
In short: (§1)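 Compound at 0.5 μM was incubated with human, mouse or cynomolgus liver microsomes for 10 min.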

[8] = biological target: T2, Steroid 17-alpha-hydroxylase/17,20 lyase (Macaca fascicularis, UniProt Q2XVA1); experiment: Inhibition of CYP17A1 in cynomolgus monkey using [3H]-pregnenolone as substrate incubated for 45 mins by scintillation proximity assay in presence of NADPH
T2 sequence (Q2XVA1 whole entry): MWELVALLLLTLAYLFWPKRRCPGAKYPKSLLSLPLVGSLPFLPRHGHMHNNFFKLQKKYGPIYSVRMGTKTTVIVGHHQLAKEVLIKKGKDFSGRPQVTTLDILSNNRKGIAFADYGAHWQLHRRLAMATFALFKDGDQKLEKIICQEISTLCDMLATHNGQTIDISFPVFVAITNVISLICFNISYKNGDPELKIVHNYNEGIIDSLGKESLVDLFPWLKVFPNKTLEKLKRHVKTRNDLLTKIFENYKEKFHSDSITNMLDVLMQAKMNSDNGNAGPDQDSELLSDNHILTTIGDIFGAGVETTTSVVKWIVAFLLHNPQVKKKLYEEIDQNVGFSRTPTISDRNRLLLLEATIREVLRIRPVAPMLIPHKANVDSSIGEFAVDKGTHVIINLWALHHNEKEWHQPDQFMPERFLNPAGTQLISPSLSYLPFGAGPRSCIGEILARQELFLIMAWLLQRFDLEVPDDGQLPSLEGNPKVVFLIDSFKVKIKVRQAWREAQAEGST

[9] = Tmax in one day castrated cynomolgus monkey at 1.5 mg/kg, po bid measured after second dose administered at 8 hrs; format: ADME, organism-based, Macaca fascicularis; details: male, in vivo
In short: (§2)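 Castrated cynomolgus monkeys were studied over one day with oral BID dosing at time 0 and 8 h. Plasma levels were sampled at set time points over 1–24 h and reported as average ± standard deviation in nM, n = 4.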

[10] = Intrinsic permeability from basolateral to apical side in human Caco2 cells; format: ADME, cell-based; details: Caco-2
[11] = biological target: T1, Steroid 17-alpha-hydroxylase/17,20 lyase; experiment: Inhibition of human CYP17A1 expressed in HEK293 cell microsomes using [3H]-pregnenolone as substrate incubated for 45 mins by scintillation proximity assay in presence of NADPH
[12] = Tmax in one day castrated cynomolgus monkey at 1.5 mg/kg, po bid; format: ADME, organism-based, Macaca fascicularis; details: male, in vivo; in short: as §2
[13] = biological target: T2, Steroid 17-alpha-hydroxylase/17,20 lyase; experiment: Selectivity ratio of cynomolgus monkey CYP17A1 hydroxylase activity using pregnenolone substrate to cynomolgus monkey CYP17A1 lyase activity using [3H]-hydroxypregnenolone substrate
In short: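 Hydroxylase and lyase activities were run with different enzyme preparations, so the hydroxylase/lyase ratios are estimates.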

[14] = Metabolic stability in mouse liver microsomes assessed as parent compound remaining at 0.5 uM incubated for 10 mins; format: ADME; details: read-out: Stability; in short: as §1
[15] = Volume of distribution at steady state in cynomolgus monkey plasma at 2 mg/kg, iv by LC-MS/MS analysis; format: ADME, organism-based, Macaca fascicularis; details: read-out: Vdss
In short: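 Cynomolgus monkeys were dosed intravenously. Plasma parameters are given as mean ± standard deviation.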

[16] = Intrinsic permeability from apical to basolateral side in human Caco2 cells; format: ADME, cell-based; details: Caco-2
[17] = biological target: T2, Steroid 17-alpha-hydroxylase/17,20 lyase; experiment: Inhibition of CYP17A1 in cynomolgus monkey adrenal microsomes using [3H]-pregnenolone as substrate incubated for 45 mins by scintillation proximity assay in presence of NADPH; parameters: species or system Adrenal gland

IC50 [1]: 20 nM
Cp(f) [2]: 80 nM
AUC [3]: 12.3 µM·h
IC50 [4]: > 7500 nM
IC50 [6]: > 7500 nM
remaining at 10 min, 0.5 µM [7]: 90%
IC50 [8]: 4 nM
Tmax [9]: 9.5 h
Papp B→A [10]: 30 ×10⁻⁶ cm/s
IC50 [11]: 19 nM
Tmax [12]: 1 h
remaining at 10 min, 0.5 µM [14]: 66%
Vd [15]: 4.4 L/kg
Papp A→B [16]: 40 ×10⁻⁶ cm/s
IC50 [17]: 2 nM
Compound: Cc1ccncc1-c1cccc2c1ncn2CC(F)(F)F
Activity [5]: Non-toxic
Selectivity ratio [13]: 11
